ChEMBL document CHEMBL1759898, “Synthesis of 5-arylated N-arylthiazole-2-amines as potential skeletal muscle cell differentiation promoters” (Bioorg Med Chem Lett, 2011)
Activity calls are given as the source filed them. The rule behind the calls is not given here.

Experiments:
Type in all cases: functional, cell-based
[1] = tested on: C2C12; assay: Induction of cell differentiation in mouse C2C12 cells assessed as myotube formation at 5 uM
Outline: (§1)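 C2C12 myoblasts grown 2 days in growth medium to about 70% confluence, then differentiation induced by serum reduction in differentiation medium containing compound at 5 µM final (from 20 mM DMSO stock). Controls received equal DMSO. Incubation at 37 °C for 7 days, medium changed at days 3 and 5. Myotube morphology was photographed under the microscope at 3, 5 and 7 days. Duplicates, four controls.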

[2] = tested on: C2C12; assay: Induction of cell differentiation in mouse C2C12 cells assessed as myotube formation at 5 uM after 3 days; outline: as §1
[3] = tested on: C2C12; assay: Induction of cell differentiation in mouse C2C12 cells assessed as myotube formation at 5 uM after 5 days; outline: as §1
[4] = tested on: C2C12; assay: Induction of cell differentiation in mouse C2C12 cells assessed as myotube formation at 5 uM after 7 days; outline: as §1

## c1ccc(CN(c2ccccc2)c2ncc(-c3ccccc3)s2)cc1
[1]
  Activity: Active

## Fc1ccc(-c2cnc(N(Cc3ccccc3)c3ccccc3)s2)cc1
[1]
  Activity: Active

## O=[N+]([O-])c1cccc(-c2cnc(N(Cc3ccccc3)c3ccccc3)s2)c1
[1]
  Activity: Active

## O=[N+]([O-])c1ccc(-c2cnc(N(Cc3ccccc3)c3ccccc3)s2)cc1
[1]
  Activity: inactive

## Fc1ncccc1-c1cnc(N(Cc2ccccc2)c2ccccc2)s1
[1]
  Activity: Active

## c1ccc(CN(c2ccccc2)c2ncc(-c3cccs3)s2)cc1
[2]
  Activity: Active
[3]
  Activity: Active
[4]
  Activity: Active
[1]
  Activity: Active

## Cc1ccccc1-c1cnc(N(Cc2ccccc2)c2ccccc2)s1
[1]
  Activity: inactive

## CCOC(=O)c1ccc(-c2cnc(N(Cc3ccccc3)c3ccccc3)s2)cc1
[1]
  Activity: Active

## Cc1ccc(-c2cnc(N(Cc3ccccc3)c3ccccc3)s2)cc1
[1]
  Activity: inactive
